Assay results published in ChEMBL document CHEMBL6083205, “A comprehensive apoptotic assessment of niloticin in cervical cancer cells: a tirucallane-type triterpenoid from Aphanamixis polystachya (Wall.) Parker” (RSC Med Chem, 2024).
Active and inactive are the calls of the source. The rule behind the calls is not given here.

Assays:
HeLa [1] = assay: Induction of apoptosis in human HeLa cells assessed as DNA fragmentation by measuring less intense peak for deoxyribose variation (1460-65 cm^-1) at 7 to 11 uM incubated for 24 hrs by surface-enhanced Raman spectroscopic analysis; format: functional, cell-based; conditions: dose 7-11 µM
Method in brief: (§1)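 DNA isolated from control and 7 or 11 μM-treated HeLa, mixed 8:2 with 40–45 nm gold nanoparticles as SERS substrate, 10 min incubation; confocal Raman with 633 nm laser at 5 mW, 600 g/mm grating, 3 cm−1 resolution, 3 accumulations of 5 s integration.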

HeLa [2] = assay: Induction of apoptosis in human HeLa cells assessed as proportion of necrotic cells at 7 uM by AnnexinV-FITC/PI staining based FACS analysis (reference value: 3.4%); format: functional
HeLa [3] = assay: Induction of mitochondrial membrane potential depolarization in human HeLa cells assessed as increase in JC-1 monomers by measuring increase in green fluorescence intensity at 7 to 11 uM incubated for 24 hrs by JC-1 staining based fluorescence microscopic analysis; format: functional, cell-based; conditions: dose 7-11 µM
Method in brief: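 HeLa treated for 24 h, then stained with JC-1 dye; red aggregate and green monomer fluorescence imaged on inverted microscope with FITC filter; aggregate-to-monomer ratio calculated relative to control; mean ± SD; scale bar 50 μm.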

HeLa [4] = assay: Induction of cell cycle arrest in human HeLa cells assessed as downregulation of Cyclin B1 protein expression at 7 to 11 uM by western blot analysis; format: functional, cell-based; conditions: dose 7-11 µM
Method in brief: (§2)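 Protein extracted from treated and untreated HeLa, BCA-quantified and normalised; SDS-PAGE, PVDF transfer, 5% skim milk block; primary antibodies 18 h at 4 °C, HRP secondary; chemiluminescent detection of Cdk-2, cyclin A2, cyclin B1, Cdc-25 with β-actin loading control.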

HeLa [5] = assay: Induction of apoptosis in human HeLa cells assessed as DNA fragmentation by measuring CH-deformation with enhanced peak at 1420 to 1440 cm^-1 at 7 to 11 uM incubated for 24 hrs by surface-enhanced Raman spectroscopic analysis; format: functional, cell-based; conditions: dose 7-11 µM; method in brief: as §1
HeLa [6] = assay: Induction of cell cycle arrest in human HeLa cells assessed as proportion of cell accumulation at G2 phase at 11 uM by propidium iodide staining based flow cytometry (reference value: 8.7%); format: functional
[7] = Cytotoxicity against human MCF-10A cells assessed as inhibition of cell growth incubated for 24 hrs by MTT assay; format: toxicity, cell-based
Method in brief: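 Non-tumorigenic breast epithelial line grown in MEGM with 5% horse serum at 37 °C and 5% CO2. Plated at 8 × 10^3 cells per well and treated 24 h later for 24 h at 5–100 μM. MTT (0.5 mg/mL in HBSS) was applied for 2–4 h at 37 °C in the dark, then DMSO. Read at 570 nm for IC50.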

HeLa [8] = assay: Induction of cell cycle arrest in human HeLa cells assessed as proportion of cell accumulation at S phase at 11 uM by propidium iodide staining based flow cytometry (reference value: 15.9%); format: functional
HeLa [9] = assay: Induction of cell cycle arrest in human HeLa cells assessed as downregulation of Cdc25 protein expression at 7 to 11 uM by western blot analysis; format: functional, cell-based; conditions: dose 7-11 µM; method in brief: as §2
HeLa [10] = assay: Induction of apoptosis in human HeLa cells assessed as proportion of necrotic cells at 11 uM by AnnexinV-FITC/PI staining based FACS analysis (reference value: 3.4%); format: functional
HeLa [11] = assay: Induction of apoptosis in human HeLa cells assessed as proportion of viable cells at 11 uM by AnnexinV-FITC/PI staining based FACS analysis (reference value: 77.7%); format: functional
SiHa = assay: Antiproliferative activity against human SiHa cells assessed as inhibition of cell growth incubated for 24 hrs by MTT assay; format: functional, cell-based
Method in brief: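 Cervical squamous carcinoma cells were seeded at 8 × 10^3 cells per 100 μL and incubated 24 h before compound was added (5–100 μM). After 24 h exposure, cells were washed and given 0.5 mg/mL MTT in HBSS for 2–4 h at 37 °C in the dark. Formazan was solubilised in DMSO, absorbance read at 570 nm, and IC50 determined.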

HeLa [12] = assay: Induction of apoptosis in human HeLa cells assessed as proportion of late apoptotic cells at 7 uM by AnnexinV-FITC/PI staining based FACS analysis (reference value: 14.5%); format: functional
HeLa [13] = assay: Induction of cell cycle arrest in human HeLa cells assessed as proportion of cell accumulation at subG0 phase at 11 uM by propidium iodide staining based flow cytometry (reference value: 7.6%); format: functional
HeLa [14] = assay: Induction of apoptosis in human HeLa cells assessed as proportion of late apoptotic cells at 11 uM by AnnexinV-FITC/PI staining based FACS analysis (reference value: 14.5%); format: functional
HeLa [15] = assay: Induction of apoptosis in human HeLa cells assessed as fold increase in caspase-3 activation at 7 to 11 uM by fluorometric assay relative to control; format: functional; conditions: dose 7-11 µM
Method in brief: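 HeLa seeded at 3 × 10^6 in 6-well plates, treated at 7 and 11 μM; caspase-3, -8 and -9 activity each measured by fluorometric kit per manufacturer's protocol; fluorescence read at ex 400 nm / em 505 nm; fold change versus control; mean ± SD.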

HeLa [16] = assay: Antiproliferative activity against human HeLa cells assessed as inhibition of cell growth incubated for 24 hrs by MTT assay; format: functional, cell-based
Method in brief: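 Cells kept in DMEM with 10% FBS and 1% antibiotic-antimycotic at 37 °C and 5% CO2. Seeded at 8 × 10^3 cells per 100 μL and left 24 h, then exposed 24 h to 5, 10, 20, 50 or 100 μM. MTT at 0.5 mg/mL in HBSS was added for 2–4 h at 37 °C in the dark. Formazan was dissolved in DMSO, A570 was read, and IC50 was derived.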

HeLa [17] = assay: Induction of cell cycle arrest in human HeLa cells assessed as downregulation of Cdk2 protein expression at 7 to 11 uM by western blot analysis; format: functional, cell-based; conditions: dose 7-11 µM; method in brief: as §2
HeLa [18] = assay: Induction of apoptosis in human HeLa cells assessed as proportion of early apoptotic cells at 11 uM by AnnexinV-FITC/PI staining based FACS analysis (reference value: 4.5%); format: functional
HeLa [19] = assay: Induction of cell cycle arrest in human HeLa cells assessed as proportion of cell accumulation at G1 phase at 11 uM by propidium iodide staining based flow cytometry (reference value: 67.7%); format: functional

With `C[C@@H](C[C@@H](O)[C@@H]1OC1(C)C)[C@@H]1CC[C@]2(C)C3=CC[C@H]4C(C)(C)C(=O)CC[C@]4(C)[C@H]3CC[C@@]12C` the Activity (HeLa [1]) was “Active”, the Activity (HeLa [2]) was 0.7% and the Activity (HeLa [3]) was “Active”. The Activity (HeLa [4]) was “Active”, the Activity (HeLa [5]) was “Active” and the Activity (HeLa [6]) was 6.2%. For the same compound, the IC50 at 24 h [7] was 83.3 µM, the Activity (HeLa [8]) was 9.8% and the Activity (HeLa [9]) was “Active”. For the same compound, the Activity (HeLa [10]) was 4.5%, the Activity (HeLa [11]) was 29.6% and the IC50 (SiHa) was 16.2 µM. The Activity (HeLa [12]) was 10.1%, the Activity (HeLa [13]) was 39.5% and the Activity (HeLa [14]) was 50.1%. The “fold change (FC)” value (HeLa [15]) was 3, the IC50 (HeLa [16]) was 11.7 µM and the Activity (HeLa [17]) was “Active”. It also gave an Activity (HeLa [18]) of 15.8% and an Activity (HeLa [19]) of 44.1%.
